Data reported in ChEMBL document CHEMBL1127652, “An enantiospecific synthesis of the human cytomegalovirus antiviral agent [(R)-3-((2-amino-1,6-dihydro-6-oxo-9H-purin-9-yl)methoxy)-4- hydroxybutyl]phosphonic acid” (J Med Chem, 1994).

What was measured:
MRC5 = assay: In vitro antiviral activity against Human cytomegalovirus (HCMV)strain AD169 in MRC-5 lung fibroblasts using a DNA-hybridization assay; type: functional, cell-based
How it was run: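 HCMV strain AD169 grown in MRC-5 human lung fibroblasts; viral DNA read out by DNA hybridization. Each drug concentration tested in triplicate. IC50 derived by probit linear regression, and reported values span 7 to 12 independent experiments with standard errors.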

[1] = In vitro toxicity against burst forming unit erythroid (BFU-E); conditions: human, burst forming unit erythroid (BFU-E) progenitor cells
[2] = In vitro toxicity against colony forming unit granulocyte macrophage (CFU-GM); type: cell-based; conditions: human
IM-9 = assay: The compound is evaluated for toxicity in IM-9 cells; type: cell-based; conditions: Homo sapiens
MOLT-4 = assay: The compound is evaluated for toxicity in MOLT-4 cells; type: cell-based; conditions: Homo sapiens
CCRF-CEM = assay: The compound is evaluated for toxicity in CEM cells; type: cell-based; conditions: Homo sapiens

**Q.** With `Nc1nc(O)c2ncn(COC(CO)CCP(=O)(O)O)c2n1` (stereo not drawn) as the compound, how does the IC50 (MRC5) read?
**A.** 5.6 µM

**Q.** What about the IC50 [1] of the same compound?
**A.** 200 µM

**Q.** What about the IC50 [2] of the same compound?
**A.** 280 µM

**Q.** For `CCOP(=O)(O)CC[C@H](CO)OCn1cnc2c(O)nc(N)nc21`, which IC50 (MRC5) is on record?
**A.** 6.8 µM

**Q.** Which IC50 (MRC5) does the source give for `Nc1nc2c(ncn2CO[C@@H](CO)CCP(=O)(O)O)c(=O)[nH]1` here?
**A.** 1.7 µM

**Q.** And the IC50 (IM-9)?
**A.** > 100 µM

**Q.** What about the IC50 (MOLT-4) of the same compound?
**A.** > 100 µM

**Q.** And the IC50 [1]?
**A.** 126 µM

**Q.** And the IC50 (CCRF-CEM)?
**A.** > 100 µM

**Q.** And the IC50 [2]?
**A.** 96 µM

**Q.** For `Nc1nc2c(ncn2COC(CO)CO)c(=O)[nH]1` [GANCICLOVIR], which IC50 (MRC5) is on record?
**A.** 1.7 µM

**Q.** What about the IC50 [1] of the same compound?
**A.** 29 µM

**Q.** What about the IC50 [2] of the same compound?
**A.** 19 µM
